The text below walks through data of ChEMBL document CHEMBL1152279 (J Med Chem, 2008).

Data set [1] has as its target Histamine H2 receptor (Cavia porcellus) (UniProt P47747). Nature of the data set: Activity at guinea pig recombinant histamine H2 receptor-Gsalpha fusion protein expressed in Sf9 cells by steady-state GTPase activity assay relative to histamine. An outline of the steps:
(§1)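 Membranes from Sf9 insect cells expressing the receptor construct named in each line: hH1R with RGS4, hH2R-GsR or gpH2R-GsR fusion, hH3R with GRi, Gβ1γ2 and RGS4, or hH4R-RGS19 fusion with GRi2 and Gβ1γ2. […] Values are mean ± SEM.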

The target of data set [2] is Histamine H3 receptor (Homo sapiens, UniProt Q9Y5N1). Nature of the data set: Activity at human recombinant histamine H3 receptor expressed in Sf9 cells coexpressing Galphai, G-beta-1-gamma-2 and RGS4 by steady-state GTPase activity assay. An outline of the steps:
as §1

Data set [3] deals with Histamine H2 receptor (Cavia porcellus) (UniProt P47747). Nature of the data set: Agonist activity at histamine H2 receptor in guinea pig spontaneously beating right atrium assessed as positive chronotropic activity relative to histamine. The format is functional, tissue-based. Conditions: Cardiac atrium.
In data set [4] the target is Histamine H1 receptor (Homo sapiens) (UniProt P35367). Nature of the data set: Activity at human recombinant histamine H1 receptor expressed in Sf9 cells coexpressing RGS4 by steady-state GTPase activity assay relative to histamine. The method in brief: as §1
The target in data set [5] is Histamine H1 receptor (Cavia porcellus) (UniProt P31389). Nature of the data set: Antagonist activity at histamine H1 receptor in guinea pig ileum assessed as […].
For data set [6], the target named is T1, Histamine H2 receptor (Homo sapiens, UniProt P25021). Nature of the data set: Activity at human recombinant histamine H2 receptor-Gsalpha fusion protein expressed in Sf9 cells by steady-state GTPase activity assay relative to histamine. The method in brief: as §1
Data set [7] has as its target Histamine H2 receptor (Cavia porcellus) (UniProt P47747). Put plainly: Antagonist activity at histamine H2 receptor in guinea pig spontaneously beating right atrium assessed as histamine Emax at 58 uM. In kind it is functional, tissue-based. Conditions: Cardiac atrium.
Data set [8] has as its target Histamine H1 receptor (Homo sapiens) (UniProt P35367). Nature of the data set: Antagonist activity at histamine H1 receptor in human U373 MG cells assessed as inhibition of histamine-induced intracellular calcium level preincubated for 15 mins prior to histamine challenge. In kind it is functional, cell-based. Conditions: U-373MG ATCC. The method in brief: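 U373-MG human cells expressing H1R, calcium assay. […] KB was derived from IC50 by the Cheng-Prusoff equation. Values are the mean of two experiments.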

Data set [9] deals with Histamine H2 receptor (Cavia porcellus) (UniProt P47747). Put plainly: Antagonist activity at histamine H2 receptor in guinea pig spontaneously beating right atrium assessed as positive chronotropic activity at 58 uM relative to histamine. To be noted: Cardiac atrium. In kind it is functional, tissue-based.
The target of data set [10] is T2, Histamine H2 receptor (Cavia porcellus, UniProt P47747). Nature of the data set: Agonist activity at histamine H2 receptor in guinea pig spontaneously beating right atrium assessed as positive chronotropic activity. In kind it is functional, tissue-based, Cardiac atrium.
Data set [11] deals with Histamine H1 receptor (Cavia porcellus, UniProt P31389). Nature of the data set: Antagonist activity at histamine H1 receptor in guinea pig ileum assessed as inhibition of histamine-induced […]. In kind it is functional, tissue-based. Conditions: read-out: pA2 (converted).
In data set [12] the target is Histamine H4 receptor (Homo sapiens, UniProt Q9H3N8). Put plainly: Activity at human recombinant histamine H4 receptor-RGS19 fusion protein expressed in Sf9 cells coexpressing Galphai2 and G-beta-1-gamma-2 by steady-state GTPase activity assay.
Data set [13] addresses T2, Histamine H2 receptor. Put plainly: Activity at guinea pig recombinant histamine H2 receptor-Gsalpha fusion protein expressed in Sf9 cells by steady-state GTPase activity assay. The method in brief:
(§2)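 Membranes from Sf9 insect cells expressing the receptor construct named in each line: hH1R with RGS4, hH2R-GsR or gpH2R-GsR fusion, hH3R with GRi, Gβ1γ2 and RGS4, or hH4R-RGS19 fusion with GRi2 and Gβ1γ2. Values are mean ± SEM.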

Data set [14] concerns the target T1, Histamine H2 receptor. Put plainly: Activity at human recombinant histamine H2 receptor-Gsalpha fusion protein expressed in Sf9 cells by steady-state GTPase activity assay. The method in brief: as §2
For data set [15], the target named is T2, Histamine H2 receptor. Put plainly: Antagonist activity at histamine H2 receptor in guinea pig spontaneously beating right atrium assessed as inhibition of histamine-induced positive chronotropic activity. In kind it is functional, tissue-based, Cardiac atrium.
A short description of data set [16]: Terminal half life in nude mouse plasma. In kind it is ADME, organism-based. Conditions: read-out: beta t1/2.
Data set [17] can be described thus: Dissociation constant, pKa of the compound. The format is physicochemical.

Histamine H3 receptor, sequence (Q9Y5N1 whole entry): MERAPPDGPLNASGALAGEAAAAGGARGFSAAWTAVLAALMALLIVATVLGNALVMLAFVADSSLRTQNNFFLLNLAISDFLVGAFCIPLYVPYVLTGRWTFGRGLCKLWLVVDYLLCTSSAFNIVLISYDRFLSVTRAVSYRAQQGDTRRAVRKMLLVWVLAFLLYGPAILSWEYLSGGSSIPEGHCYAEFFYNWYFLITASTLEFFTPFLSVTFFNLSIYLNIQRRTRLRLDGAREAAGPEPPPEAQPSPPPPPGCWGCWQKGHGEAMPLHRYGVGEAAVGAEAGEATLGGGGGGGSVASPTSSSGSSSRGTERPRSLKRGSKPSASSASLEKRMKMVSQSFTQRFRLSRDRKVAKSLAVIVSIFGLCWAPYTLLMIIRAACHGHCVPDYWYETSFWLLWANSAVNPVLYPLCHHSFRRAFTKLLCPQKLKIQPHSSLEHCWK
Histamine H1 receptor, sequence (P31389 whole entry, the tested form may be a part): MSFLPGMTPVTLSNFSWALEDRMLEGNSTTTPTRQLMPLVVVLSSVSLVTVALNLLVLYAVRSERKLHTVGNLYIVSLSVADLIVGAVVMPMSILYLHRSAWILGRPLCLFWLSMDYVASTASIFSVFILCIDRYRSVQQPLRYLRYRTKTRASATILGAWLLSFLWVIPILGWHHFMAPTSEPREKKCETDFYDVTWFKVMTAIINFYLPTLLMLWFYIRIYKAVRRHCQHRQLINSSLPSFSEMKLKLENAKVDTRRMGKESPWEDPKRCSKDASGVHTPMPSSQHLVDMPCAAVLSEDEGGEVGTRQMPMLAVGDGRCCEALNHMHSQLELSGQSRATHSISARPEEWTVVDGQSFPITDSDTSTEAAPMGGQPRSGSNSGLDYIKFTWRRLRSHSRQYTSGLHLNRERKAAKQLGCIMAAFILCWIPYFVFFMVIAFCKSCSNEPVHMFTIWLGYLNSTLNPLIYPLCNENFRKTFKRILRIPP
T1 sequence (P25021 whole entry, the tested form may be a part): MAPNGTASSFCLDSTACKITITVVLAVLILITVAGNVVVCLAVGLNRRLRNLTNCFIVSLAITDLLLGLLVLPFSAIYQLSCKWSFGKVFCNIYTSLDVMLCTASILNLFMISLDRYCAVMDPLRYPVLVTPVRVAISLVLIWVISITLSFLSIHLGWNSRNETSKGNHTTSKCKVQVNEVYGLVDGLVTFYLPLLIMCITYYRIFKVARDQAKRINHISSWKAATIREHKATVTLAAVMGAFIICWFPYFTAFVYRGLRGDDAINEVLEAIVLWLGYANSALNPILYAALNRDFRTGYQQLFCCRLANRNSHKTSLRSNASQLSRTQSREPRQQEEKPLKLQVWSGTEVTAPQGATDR
Histamine H4 receptor, sequence (Q9H3N8 whole entry, the tested form may be a part): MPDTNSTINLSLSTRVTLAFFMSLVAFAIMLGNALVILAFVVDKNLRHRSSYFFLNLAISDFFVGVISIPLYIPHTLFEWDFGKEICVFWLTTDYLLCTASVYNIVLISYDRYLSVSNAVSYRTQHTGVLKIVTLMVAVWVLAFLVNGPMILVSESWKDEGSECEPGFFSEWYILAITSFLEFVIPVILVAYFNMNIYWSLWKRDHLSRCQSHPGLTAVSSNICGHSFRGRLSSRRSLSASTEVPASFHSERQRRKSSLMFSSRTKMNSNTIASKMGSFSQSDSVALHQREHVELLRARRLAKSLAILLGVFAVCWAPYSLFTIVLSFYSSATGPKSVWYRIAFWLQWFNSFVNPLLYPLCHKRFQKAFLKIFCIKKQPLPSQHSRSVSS
Histamine H1 receptor (Homo sapiens), sequence (P35367 whole entry): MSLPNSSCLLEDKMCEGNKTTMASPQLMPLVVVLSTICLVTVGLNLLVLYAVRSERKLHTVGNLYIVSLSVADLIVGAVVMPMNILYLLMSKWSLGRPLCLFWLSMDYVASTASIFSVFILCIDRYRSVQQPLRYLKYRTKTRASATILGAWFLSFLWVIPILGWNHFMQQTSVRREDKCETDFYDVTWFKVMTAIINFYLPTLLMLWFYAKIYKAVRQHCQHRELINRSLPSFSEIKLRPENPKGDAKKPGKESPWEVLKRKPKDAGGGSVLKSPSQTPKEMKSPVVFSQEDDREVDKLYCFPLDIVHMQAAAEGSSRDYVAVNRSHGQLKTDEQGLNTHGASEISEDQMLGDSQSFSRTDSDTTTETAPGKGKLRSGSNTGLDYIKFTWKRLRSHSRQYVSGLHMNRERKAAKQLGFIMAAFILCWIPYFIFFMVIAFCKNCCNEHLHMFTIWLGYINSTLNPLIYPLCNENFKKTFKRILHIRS
T2 sequence (P47747 whole entry): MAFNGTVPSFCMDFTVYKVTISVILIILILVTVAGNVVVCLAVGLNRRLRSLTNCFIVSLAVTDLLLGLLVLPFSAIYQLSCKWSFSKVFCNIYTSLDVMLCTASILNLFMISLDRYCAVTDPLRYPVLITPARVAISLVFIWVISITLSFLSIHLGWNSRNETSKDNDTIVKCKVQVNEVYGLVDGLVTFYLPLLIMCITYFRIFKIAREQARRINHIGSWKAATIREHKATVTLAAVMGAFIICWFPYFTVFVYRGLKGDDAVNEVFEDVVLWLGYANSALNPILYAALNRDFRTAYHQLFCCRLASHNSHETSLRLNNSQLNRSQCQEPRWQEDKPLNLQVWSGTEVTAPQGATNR
Histamine H2 receptor (Cavia porcellus), sequence (P47747 whole entry, the tested form may be a part): as the sequence (P47747 whole entry) above
Histamine H1 receptor (Cavia porcellus), sequence (P31389 whole entry, the tested form may be a part): as the sequence (P31389 whole entry, the tested form may be a part) above

For the compound `N=C(NCCCc1c[nH]cn1)NC(=O)CC(c1ccccc1)c1ccccc1`, the Activity in data set [1] was determined as 19000%; in data set [3] it was 3530%; in [4], 6.4%; in data set [6], 1500%. Besides, the Efficacy in data set [1] is 0.93; in data set [4], 0.19; in data set [6], 0.69. The Kb in data set [2] was 17.1 nM. The maximal effect (Emax) in data set [3] is 85%. Further, the pD'2 in data set [5] is 5.2.

As for `CC(CCNC(=N)NC(=O)CCc1c[nH]cn1)c1ccccc1` (stereo not drawn), the Emax in data set [7] turned out to be 45%; in data set [9], 7%. Moreover, the Kb in data set [8] was determined as 9300 nM.

On to `NC(=NCCCc1cnc[nH]1)NC(=O)CC(c1ccccc1)c1ccccc1`, for which the EC50 in data set [10] was 28.2 nM; in data set [12], 8.6 nM; in data set [13] it was 6 nM; in data set [14], 78 nM. The Kb in [11] was 741 nM.

With `CC(CCN=C(N)NC(=O)CCc1cnc[nH]1)c1ccccc1` (stereo not drawn), the pA2 in data set [15] is 5.19.

With `CC(CC(=O)NC(N)=NCCCc1cnc[nH]1)c1ccccc1` (stereo not drawn), the 50% effective concentration (EC50) in [2] is 2.45 nM; in data set [10] it was 15.8 nM; in data set [12], 15.3 nM; in data set [13], 12 nM; in data set [14], 67 nM. For the same compound, the Kb in data set [11] was 1350 nM. Further, in data set [16], the half-life worked out at 67 min.

In the case of `CC(CC(=O)NC(N)=NCCCc1cnc[nH]1)c1cccs1` (stereo not drawn), the EC50 in data set [2] was 1.64 nM; in data set [10], 38 nM; in data set [12], 6.3 nM; in data set [13] it was 21 nM; in data set [14], 109 nM.

Turning to `N=C(NCCCc1c[nH]cn1)NC(=O)CC(c1ccccc1)c1nccs1` (stereo not drawn), the Activity is 8570% in [1], 2630% in data set [3], 1% in data set [4] and 1000% in data set [6]. The Efficacy in [1] amounted to 0.94; in [6], 0.8. Besides, the Kb came to 113 nM in [2] and 6800 nM in data set [8]. Also, the Emax in data set [3] came to 100%.

As to `N=C(N)N` [GUANIDINE], the pKa in data set [17] came to 12.5.

Regarding `CC(=O)NC(=N)N`, in [17], the pKa was determined as 7.6.

Regarding `N=C(NCCCc1c[nH]cn1)NC(=O)CC(c1ccc(F)c(F)c1)c1nccs1` (stereo not drawn), in data set [3], the Activity stood at 2000% and the Emax was found to be 90%. Further, the Kb in [8] was 4600 nM. Further, the EC50 in data set [10] is 50.1 nM. In addition, the Kb in [11] is 4680 nM. Further, the half-life in data set [16] turned out to be 28 min.

As to `NC(=NCCCc1cnc[nH]1)NC(=O)CC(c1ccccc1)c1nccs1` (stereo not drawn), the 50% effective concentration (EC50) in data set [10] is 38 nM; in data set [12] it was 66.3 nM; in data set [13], 14 nM; in data set [14] it was 120 nM. The Kb in data set [11] is 4680 nM.
